Source: the EternaBench riboswitch data

System: MS2 coat protein
Test: apparent Kd, MS2 coat protein; higher = weaker binding; RNA-MaP array; FMN 200 µM where present
Procedure, shortened: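 The apparent Kd comes from binding curves fitted cluster by cluster, filtered, and summarised as a median. Those curves followed SNAP-549-labelled MS2 coat protein from 0.7 or 1.5 nM, doubling to 3 µM, on Illumina sequencing-chip clusters where stalled E. coli RNA polymerase had transcribed the designs, without and then with constant ligand. The buffer was 100 mM Tris-HCl pH 7.5, 80 mM KCl, 4 mM MgCl2, BSA, DTT, yeast tRNA and Tween-20, and green signal was normalised to red-channel RNA signal and control-cluster median Fmax.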

[1] = designed as: OFF switch for flavin mononucleotide, no ligand
[2] = ligand present: flavin mononucleotide, designed as: OFF switch for flavin mononucleotide
[3] = designed as: ON switch for flavin mononucleotide, no ligand
[4] = ligand present: flavin mononucleotide, designed as: ON switch for flavin mononucleotide

| Sequence | apparent Kd [1] [nM] | apparent Kd [2] [nM] | apparent Kd [3] [nM] | apparent Kd [4] [nM] |
| --- | --- | --- | --- | --- |
| GCGACGAAAGUCGAACGAUGUAGCAGAAGGACAUGAGGAUCACCCAUGUCAGCUGUAACAGCCAUGUAGGAUAUGCUACAUCGC | 4.19 | 5.42 |  |  |
| GCGAUGAUCGAGAAGGCCACUACAUGAGGAUCACCCAUGUCGUGGUGUAUUGGAGGAUAUCGAUCGGCGUCUUAUGAGGAUAUA | 5.17 | 5.65 |  |  |
| GCGAUGUUAGGAUAUUGCAUGUAGUGGGUUCCCAGCUGCGUUAAGAAGGGACAUGAGGAUCACCCAUGUGAUGA | 497 | 384 |  |  |
| GCGAUUGCGUAGAAGGUACAAUAUAAUACAUUGUAAGGAUAUACUUACAUGAGGAUCACCCAUGUUAAUGGAAUUUGCAAUCGC |  |  | 18.2 | 11.9 |
| GCGAUUUUGUAAGGAUAUACACGAGUUUUAAGUGUAGAAGGUACUUACAUGAGGAUCACCCAUGUAUAAAUGUAUAAUAGUCGC |  |  | 9.11 | 7.51 |
| GCGAUUUUGUAGAAGGUACGUUAUAAGACAAUGUAAGGAUAUACUGACAUGAGGAUCACCCAUGUAUAAUUAGUUUACAGUCGC |  |  | 7.74 | 5.91 |
| GCGCAAAGAUUAUUAUGAAUAAACAUGAGGAUCACCCAUGUAUAGGAUAUCGACUCGAAUAGAGUCGAGAAGGAUACAUAGCGC | 22.5 | 97.1 |  |  |
| GCGCAGUCAGGAUAUGCCGCUUGCGAUCACCGUUGGCAAAGGCAGAAGGGACAUGAGGAUCACCCAUGUGGCGC | 19.3 | 22.9 |  |  |
| GCGCGGAACCUAGGAUAUCCGGCAUGGACAGGUGGUAAGUCUCCCACAUGAGGAUCACCCAUGUAGGAGAAGGAGGAUCACGGG | 6.51 | 6.7 |  |  |
| GCGGAACAUGAGGAUCACCCAUGUAAAGGGUGUAAAGGAUAUUAUUGGGAGAAGGUAGGGUAAGAAGGUUGCUUGG |  |  | 887 | 1280 |
| GCGGCUAAUGCAGGAUAUCGGCGCGUGUAGCGCCGAGAAGGGCACAUGAGGAUCACCCAUGUGAUCAAUCAAUGUUAAUGCCGC | 8.68 | 45.6 |  |  |
| GCGUAAAAUGUAGGAUAUGACACAGGAAACUGGUCAGAAGGACAUGAGGAUCACCCAUGUAAAAUGUUCAAGAAUAACUCAUGC |  | 172 |  |  |
| GCGUAAUAGGUGUAGCUAGUCAUUCAAGAAGGGUGGAGAACAUGAGGAUCACCCAUGUAGUUUAUACAGGAUAUUGAUAUACGC |  |  | 552 | 138 |
| GCGUCAGAAUUAAUUGUGACAGACAGAAGGCAAUAGUUCAUGUCAGACAUGAGGAUCACCCAUGUUGAGGAUAUGUAUUGACAC | 5.62 | 5.65 |  |  |
| GCGUCAGAAUUAAUUGUGACAUACAGAAGGCAAAAGUAAGGAUAAGACAUGAGGAUCACCCAUGUUGAGGAUAUGUAGAGAAUC | 10.7 | 8.64 |  |  |
| GCGUCAGAAUUAAUUGUGACAUACAGAAGGCAAAAGUUAGGAUUAGACAUGAGGAUCACCCAUGUUGAGGAUAUGUAGAGAAUC | 9.69 | 8.52 |  |  |
| GCGUCAGGAGGAUAUACAUGAGGAUCACCCAUGUAACACGGGAUCGUCGUUUAGUAGAGUAGAAGGCCUAUUGU | 64.1 | 106 |  |  |
| GCGUGUUGAGGAUAUACGAACAUGUCGCCAGAUGUCAUGGUACAUGAGGAUCACCCAUGUAGAAGGUGGUACGC | 263 | 336 |  |  |
| GCGUUACAUGAGGAUCACCCAUGUGAGGAUAUGGUGCGGUAGUGUCCUGUCGCGUACUCCAGAAGGCACGGGUG | 215 | 91.7 |  |  |

| Sequence | apparent Kd [1] [nM] | apparent Kd [2] [nM] | apparent Kd [3] [nM] | apparent Kd [4] [nM] |
| --- | --- | --- | --- | --- |
| GCGUUACAUGAGGAUCACCCAUGUGAGGAUAUGGUUCGGUACUGUCCUGUCGCGUACUCCAGAAGGCACGGGUG | 200 | 115 |  |  |
| GCGUUGAACGAGAAGGCCACUACAUGAGGAUCACCCAUGUCGUAGAGUAUUGGAGGAUAUCGAUAGGCGUCUCAUGAGGACAUA | 23.6 | 11.6 |  |  |
| GCUAAGGGAGGAUAUACAUGAGGAUCACCCAUGUAGUCGCUGCGUUUCAUUAUCCAAGGUAGAAGGCCCAAAAU | 25.4 | 36 |  |  |
| GCUACGCCUGACAUGAGGAUCACCCAUGUUAGAUUGUUAUGUCAGGAUAUAGUCUAGAAACUAGACUAGAAGGGAUGUGUAGCU |  |  | 872 | 112 |
| GCUAGUAUUGCAGGAUAUUGUAAUUUAUUAUUUCAAGAAGGGCAUUACAUGAGGAUCACCCAUGUCAUCCUAUGGUAUACUAGC | 10.6 | 22.8 |  |  |
| GCUAGUCAUGUCAGGAUAUGCAGAUCCUUGGAUCUGCAGAAGGGACAUGAGGAUCACCCAUGUGCCUAGCUAGC | 41 | 317 |  |  |
| GCUAUCGAUGUAGGAUAUGCUAGGGAAACCCUGGCAGAAGGACAUGAGGAUCACCCAUGUCAAUGAGUGAAGAGAAGAGAUGGC | 43.3 | 127 |  |  |
| GCUAUGUCAGGAUAUGCUAGUGCUAGUGAAAGCUAGUGCUAGUAGAAGGGACAUGAGGAUCACCCAUGUGUAGU | 108 | 374 |  |  |
| GCUAUGUCAGGAUAUUGAUCGUGAUCGGAAAUGAUCGUGAUCGAGAAGGGACAUGAGGAUCACCCAUGUGUAGU | 166 | 492 |  |  |
| GCUCAGUAAGGAUAUUAAUGGCACUGUUAUUCAGCGCCAGCUGAGAAGGUACAUGAGGAUCACCCAUGUGGUGA | 228 | 135 |  |  |
| GCUCGAUGAGCUGACUACAUGAGGAUCACCCAUGUAGAUGGGCAGGAUAUUUACGUGCUUUAUGUAGAGAAGGGCCCAUCGAGC |  |  | 324 | 114 |
| GCUGACGAUGUAGGAUAUCAGUAUAAUAAAUACUGAGAAGGACAUGAGGAUCACCCAUGUAAAACUCCGUCAGCGAGGAAACUC | 16.6 | 19.4 |  |  |
| GCUGACGAUGUAGGAUAUCAGUAUAAUAAAUACUGAGAAGGACAUGAGGAUCACCCAUGUAAAAUCCCGUCAGCGAGGAAACUC | 17.1 | 23.8 |  |  |
| GCUGCAUAGGCAGGAUAUGCAAUAAUUCGAAUAAAAUAUAACGGAUUAACAUGAGGAUCACCCAUGUAGAAGGGCCUGUGCAGU | 5.73 | 5.49 |  |  |
| GCUGCAUAUGAGAAGGCGAUCAUGAAACAUGAUCGAGGAUAUCAUGUAAACAUGAGGAUCACCCAUGUAUGGGUAUUAAGCAGC |  |  | 282 | 50.5 |
| GCUGCAUGUGAGAAGGCGAUCAUGAAACAUGAUCGAGGAUAUCAUGUAAACAUGAGGAUCACCCAUGUAUGGGUAUUAAGCAGC |  |  |  | 59.3 |
| GCUGCGCGAGGAUAUGCGGUUCGCGCGGUGGCCGCUGGCGGACAUGAGGAUCACCCAUGUAGAAGGCGUGCGGG | 17 | 19.4 |  |  |
| GCUGCUAUCACAGGAUAUUACAUGGGAAAGAGUACAUGAGGAUCACCCAUGUAAAAGAUCAUAAAUAAGAAGGGUGAUAGCAGC |  |  | 150 | 256 |
| GCUGGUCGAGGAUAUGCAAUCGUGCUUCGGCACGUAAGAUCACAUGAGGAUCACCCAUGUAGAAGGCGACCAGC | 19.5 | 74 |  |  |

| Sequence | apparent Kd [1] [nM] | apparent Kd [2] [nM] | apparent Kd [3] [nM] | apparent Kd [4] [nM] |
| --- | --- | --- | --- | --- |
| GCUGUCGCAUGAGGAUAUGGUCAGCUUUGCUGACCAGAAGGCAUGUCAAUAGACAUGAGGAUCACCCAUGUAGUAAAGACAGCU |  |  | 375 | 33.9 |
| GCUGUGGCAUGAGGAUAUGCUCAGCUUUGCUGAGCAGAAGGCAUGUCAAUAGACAUGAGGAUCACCCAUGUAGUUAACACAGCA |  |  | 462 | 32.9 |
| GCUGUGGCAUGAGGAUAUGGUCAGCUUUGCUGACCAGAAGGCAUGUCAAUAGACAUGAGGAUCACCCAUGUAGUUAACACAGCA |  |  | 572 | 40.7 |
| GCUUCGGCAGGAUAUACAUGAGGAUCACCCAUGUUGAAGUUGAAGAUCUUCGGCUUCGGUAGAAGGGUUGAAGU | 38 | 32.1 |  |  |
| GCUUUAUUGGUCAGGAUAUACAUUUGUUACUCUUUGUAGAAGGGACAUGAGGAUCACCCAUGUACUUUACAUUC | 16 | 17.4 |  |  |
| GCUUUUCUAGCCAAGUGGUAGAGCGCAGAAGGCCAACAUGAGGAUCACCCAUGUAUAAAGAACAUGGAGGAUAUGCGUCACCUU |  |  | 73.7 | 6.5 |
| GGAAAACAUGAGGAUCACCCAUGUGAGGAUAUCGAUGUCCAAAAAAAAGUGCGGGACUCGAGAAGGCACUUGGU | 57.1 | 58.4 |  |  |
| GGAAAACAUGAGGAUCACCCAUGUGAGGAUAUCGAUGUCCAAAAAAAGGUGCGGGACUCGAGAAGGCACUUGGA | 55.6 | 47 |  |  |
| GGAAAACAUGAGGAUCACCCAUGUGAGGAUAUCGAUGUCCAACCCAAAGUGCGGGACUCGAGAAGGCACUUGGA | 45.7 | 31.5 |  |  |
| GGAAAGAAAAGCGAGGAUAUGCUAGGUAAUACAUGAGGAUCACCCAUGUUUUUUUUUAACAAAUUGCAGAAGGCGCAAGAAAGAAA |  |  | 24.5 | 17.4 |
| GGAAUAUUUACAGGAUAUGAUUUGUAAAUUCGAUCAGAAGGGUAGAUGUCUUACACGGUUUGUUACAUGAGGAUCACCCAUGUU |  |  | 126 | 42 |
| GGAAUCUAGUCAGGAUAUCGGGCAAUAAUUGCACGAGAAGGGACAUGAGGAUCACCCAUGUACACCUCUGGUGAGUCUCGCAGG | 16 | 44.3 |  |  |
| GGAAUCUGUGUCACUCCAUUGACAUGAGGAUCACCCAUGUCGCAGGAUAUCAGGCGCGGAGCGACUGAGAAGGGCGACUCGCGG | 86.4 | 50.5 |  |  |
| GGACAGUAAGGAUAUUGAGUCGGACAACGCCGACAGCUAGUCGAGAAGGUACAUGAGGAUCACCCAUGUCAAGU | 19.8 | 18 |  |  |
| GGACAUAAAGUCAGGAUAUUAAGGCGACCACGCGAUGAGAAGGGACAUGAGGAUCACCCAUGUGAUUCGCAUCA | 115 | 101 |  |  |
| GGACAUCCCACAGGAUAUGCUGGACUUUGUCCAGCAGAAGGGUGAAGAACAUGAGGAUCACCCAUGUGGAUGUCCAUAUUUAAU |  |  | 1440 | 95.4 |
| GGACCACAUCAGGAUAUGACUAGCCUCGGCUAGUCAGAAGGGAUGACAUGAGGAUCACCCAUGUGAUCAGGUCC | 67.9 | 110 |  |  |
| GGACGGUUAGUCAGGAUAUGCUCUACCUCGGUAGAGCAGAAGGGACAUGAGGAUCACCCAUGUGAUAACUGUUC | 27.4 | 34.8 |  |  |
